# Assay results: PubChem BioAssay
# Values without a mark were called inactive. Results filed as inconclusive are left out. Activity calls are given as the source filed them.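 How the source made its calls, unless noted: active means inhibition over a set limit, the all-compound mean plus 3 SD, in both replicate runs; inconclusive means over that limit in just one replicate run; inactive means at or under that limit in both runs.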
# Columns and labels:
# [1] = S. cerevisiae growth inhibition in permissive medium (OD615), pilot counter-assay for S. cerevisiae lifespan shortening project, permissive growth control (AID 705;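 active means growth inhibition above 25% in both replicates, a cutoff set 3 SD above the mean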); conditions: OD615, 24 h, at 10 µM, hits give high values
# Outline: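 System: S. cerevisiae with engineered DeaD lifespan system / Measured by: absorbance (optical density) at 615 nm / Read-out: reduction in yeast growth (OD615) / Times: 4 h cell pre-growth, 24 h exposure at 30 °C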
# [2] = S. cerevisiae growth inhibition in restrictive medium, OD615, pilot screen, restrictive growth control, yeast lifespan reduction project (AID 706;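 active means growth inhibition above a set limit, 3 SD over mean compound inhibition, in both replicates, cut at about 43% in these data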;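 further: modified DeaD lifespan yeast strain shifted to restrictive glucose medium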); conditions: OD615, 48 h, at 10 µM, hits give high values
# Outline: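 System: Engineered S. cerevisiae DeaD strain | Buffer or medium: Glucose-based CSMM-D restrictive medium | Schedule: 4 h pre-incubation, 48 h exposure at 30 °C | Technique: Optical density at 615 nm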
# [3] = doxorubicin toxicity protection in MRP-1 cells – H69AR cells, CellTiter-Glo, duplicate, MRP-1 activator project, pilot screen (AID 807;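 active means viability increase at or above a cutoff of the median across tested compounds plus 3 SD, cut at about 8.5% in these data, passing the limit was not always enough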;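 further: compound pretreatment 18-22 h then 72 h combined with doxorubicin; 0% = doxorubicin alone and 100% = vehicle without doxorubicin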); conditions: H69AR viability with doxorubicin, CellTiter-Glo luminescence; at 10 µM; hits give high values
# [4] = viability of HCT116 without oncogenic beta-catenin – human colon tumor cells, pilot screen (AID 823;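 active means cell viability at or below a set limit in both duplicate runs, the limit being the all-compound median minus 4 SD, cut at about 23% in these data, passing the limit was not always enough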;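 further: 0% = wells killed by 20 µM Hyamine and 100% = untreated DMSO cell wells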); conditions: HCT116 beta-catenin knockout viability, CellTiter-Glo, 60 h; at 10 µM; hits give low values
# [5] = viability of PTEN-null HCT116 cells – cell-based, HCT116 clonal line, CellTiter-Glo, pilot screen (AID 824;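 active means viability at or below 27.92% in each of two runs, the all-compound median minus 4 SD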;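 further: 0% = 20 µM Hyamine control and 100% = vehicle cell control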); conditions: HCT116 PTEN-deleted viability, 60 h, at 10 µM, hits give low values
# [6] = RAM pathway blockade in budding yeast – dse1pr::URA3 reporter, 5-FOA selection, pilot screen (AID 869);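 further: 0% = DMSO wells with no growth and 100% = 10 µM 1-NA-PP1 with full growth; RAM network block rescues cells from 5-FOA so hits raise OD615 growth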; conditions: S. cerevisiae dse1pr::URA3 5-FOA growth, OD615, 2 d; at 10 µM; hits give high values; strain carries analog-sensitive mutant Cbk1 kinase
# [7] = RAM signaling pathway blockade in yeast – S. cerevisiae, Pdr1DBD-CYC8 efflux-inhibited sensitized strain, primary screen (AID 1298;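 active means RAM network inhibition above 8.4% in each of two replicates, 3 SD over the compound average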;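 further: 0% = DMSO untreated cells without growth and 100% = 10 µM 1-NA-PP1 full growth; higher means more yeast growth rescued from 5-FOA killing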); conditions: S. cerevisiae cbk1-as DSE1-URA3 strain, 5-FOA growth OD615, 2 d; at 50 µM; hits give high values
Compound,growth inhibition [1],growth inhibition [2],viability increase [3],viability [4],viability [5],inhibition [6],RAM network inhibition [7]
CCOC(=O)c1ccc(N2C(=O)CC(N3CCN(Cc4ccccc4)CC3)C2=O)cc1 (stereo unspecified),-18.6%,-15.4%,0.7%,101%,103%,0.175%,2.65%
COCCCN1Cc2cccc(C(=O)O)c2C1=O,1.16%,4.03%,-2.13%,103%,102%,0.525%,7.02%
CN(C)S(=O)(=O)c1ccc2c(c1)c(=O)c(C(=O)N1CCN(c3ccccn3)CC1)cn2C,-5.42%,5.45%,1.06%,97.9%,104%,0.415%,4.54%
Cc1ccc(N(CC(=O)NCc2cccnc2)S(C)(=O)=O)cc1C,-8.32%,-10.2%,-2.97%,97.3%,98.8%,0.71%,2.28%
O=C(CCCn1c(=O)oc2ccccc21)N1CCc2ccccc2C1,-8.29%,-14.1%,-4.06%,94.3%,95.2%,1.48%,4.82%
COc1ccccc1C1NC(=O)NC(C)=C1C(=O)OC1CCCCC1 (stereo unspecified),-4.16%,-6.71%,0.87%,97.5%,92.3%,2.65%,2.9%
C=CCn1cc(C(=O)N2CCN(C)CC2)c(=O)c2cc(S(=O)(=O)N3CCCC3)ccc21,-6.54%,-12.6%,-0.09%,105%,106%,0.73%,3.9%
CSC1=C(C#N)C(c2ccc(C(C)C)cc2)CC(=O)N1 (stereo unspecified),-4.75%,-18.3%,0.04%,99.6%,91%,2%,1.87%
O=C(CCNS(=O)(=O)c1cccc2nonc12)NCCc1ccc(Cl)cc1,-2.56%,-9.13%,5.07%,90%,101%,-0.08%,3%
Cc1cc(C)n(-c2nc3ccccc3nc2N2CCOCC2)n1,-12.6%,7.74%,-1.22%,98%,98.3%,2.33%,2.25%
COCCNC(=O)C1CCN(S(=O)(=O)c2ccccc2)CC1,-2.1%,-7.54%,-1.38%,101%,93.7%,-0.045%,2.93%
Cc1cc(NC(=O)CSc2cn(C)c3ccccc23)no1,-8.73%,4.95%,-2.87%,97.6%,99.1%,0.48%,1.44%
O=C1CC(c2ccco2)CC(O)=C1C=NCCO (stereo unspecified),-12.7%,-1.73%,0.27%,104%,105%,1.79%,3.26%
COc1ccccc1NC(=O)N1CCN(c2ccccn2)CC1,-12.1%,-7.1%,0.85%,103%,104%,2.67%,4.32%
CCN(CC)CCCNC(=O)C1c2ccccc2C(=O)N(C)C1c1ccc(OC)cc1 (stereo unspecified),-23%,-20.7%,0.37%,96.5%,97.3%,3.1%,2.54%
Cc1ccccc1CNc1nc(N)n(-c2ccccc2)n1,-0.29%,2.71%,-1.74%,104%,98.1%,0.48%,4.87%
CCNC(=O)COc1ccc2ccccc2c1,-2.77%,3.62%,0.99%,97.4%,99.6%,1.06%,1.53%
COCc1cc(C)nc2sc(C(=O)N3CCN(c4ccccc4)CC3)c(N)c12,-3.52%,2.86%,-0.4%,89%,86.8%,1.76%,3.05%
O=C(O)CC(C(=O)NC1CCCCC1)C1CCCO1 (stereo unspecified),-1.02%,-15.1%,-1.68%,98.3%,102%,0.36%,1.76%
NC(=O)C1(N2CCCCC2)CCN(S(=O)(=O)c2cc(Cl)ccc2Cl)CC1,4.2%,3.53%,0.74%,98.7%,91.1%,1.56%,6.42%
CCOC(=O)C1CCCN(C(=O)CN(c2ccc(OC)cc2)S(=O)(=O)c2c(C)noc2C)C1 (stereo unspecified),-7.31%,-7.06%,-2.84%,102%,93.8%,1.58%,1.13%
Cc1cc(=O)c2c(C)nn(-c3ccccc3)c2[nH]1,-2.51%,2.11%,-2.26%,96.7%,92.3%,2.23%,1.4%
COc1ccc(NC(=O)CN2CC(c3ccccc3)CC2=O)cc1OC (stereo unspecified),-17.9%,-15.6%,-1.08%,104%,95.1%,0.27%,2.86%
CCn1c(/C=N/n2cnnc2)nc2ccccc21,-6.04%,-5.67%,-0.75%,96.8%,92.8%,1.56%,-0.99%

Compound,growth inhibition [1],growth inhibition [2],viability increase [3],viability [4],viability [5],inhibition [6],RAM network inhibition [7]
N#Cc1ccc(OCCN2C(=O)NC3(CCSC3)C2=O)cc1 (stereo unspecified),-2.65%,-19%,-1.88%,101%,94.4%,0.975%,0.56%
COc1ccc(N2CCN(C(=O)c3ccc4c(c3)OCO4)CC2)cc1,-2.83%,14.7%,-0.77%,97.8%,100%,2.04%,0.86%
C=CCNC(=O)COc1ccc(Br)cc1Cl,-15.7%,-6.88%,1.27%,99%,91.2%,1.36%,9.74%
Cc1c(C(=O)NCc2ccc3c(c2)OCO3)sc2nc(-c3ccccc3)cn12,5.98%,-4.12%,-0.35%,111%,103%,3.05%,6.39%
CCOC(=O)Cn1c(=O)oc2cc(S(=O)(=O)N3CCC(N4CCCCC4)CC3)ccc21,-7.51%,-9.77%,0.75%,101%,105%,1.06%,0.21%
FC(F)C(F)(F)C1=CC(c2ccccc2)=NCCN1,-9.88%,-17.6%,-1.16%,96.7%,85.5%,1.59%,2.09%
O=C(Cc1cc(=O)[nH]c(=O)[nH]1)N1CCC(Cc2ccccc2)CC1,0.795%,-5.47%,-0.99%,96%,94.2%,1.33%,3.92%
Cc1ccc(C(C)C)c(OCc2nc(-c3nonc3N)no2)c1,-13%,-14.4%,8.48% (active),88.3%,81.2%,1.71%,3.09%
COc1ccc(Br)cc1S(=O)(=O)N(CC(=O)N1CCOCC1)c1ccccc1,-2.82%,-7.74%,-2.08%,98.1%,98.6%,2.6%,3.62%
COc1ccc(OC)c(C2CC(=O)N3CN(c4ccccc4)CSC3=C2C#N)c1 (stereo unspecified),0.46%,26.8%,-4.09%,96.2%,94.5%,1.09%,0.06%
COC(=O)c1ccccc1NC(=O)CSc1nccn1C,-3.94%,2.94%,-0.69%,93.1%,92.2%,1.27%,2.31%
CC(NC(=O)Cc1ccccc1)c1nc2ccccc2[nH]1 (stereo unspecified),-3.99%,-1.91%,-1.22%,108%,97.1%,0.08%,3.75%
O=C1CCC(=O)N1CNc1cccnc1,-7.25%,-12.2%,-0.41%,95.3%,103%,0.34%,5.5%
c1ccc(CNn2c(N3CCOCC3)nc3ccccc32)cc1,-14.9%,-10.9%,-3.02%,93%,93.2%,0.5%,4.26%
C(=N\n1cnnc1)/C1CCCCC1,-4.95%,-1.24%,-2.8%,101%,98.4%,0.19%,6.93%
Cc1nnc(NC(=O)CSc2nc3c(c(=O)n2CCc2ccccc2)SC(C)C3)s1 (stereo unspecified),-9.82%,-15.6%,0.33%,101%,103%,3.13%,6.06%
CCOC(=O)c1ccc(NC(=O)C2CCCN(S(=O)(=O)c3cnc[nH]3)C2)cc1 (stereo unspecified),2.33%,2.53%,0.94%,105%,96.7%,0.31%,2.17%
COc1ccc(N(CC(=O)Nc2nccs2)S(=O)(=O)c2c(C)nn(C)c2C)cc1,-18.2%,-6.82%,-3.77%,93%,87.5%,3%,3.8%
O=C(COC(=O)c1cc2ccccc2o1)c1ccccc1,-8.98%,2%,-0.26%,96.9%,98.1%,-0.115%,2.95%
O=C(O)CCC(=O)NCc1ccc2[nH]c3c(c2c1)CCCC3,-13.2%,3.53%,0.95%,101%,96.5%,1.51%,4.69%
C=C(C)Cn1c(SCC(=O)O)nc2c1c(=O)[nH]c(=O)n2C,-15.9%,-14%,1.02%,96.7%,98.8%,0.63%,3.24%
COc1ccc(NC(=O)CCS(=O)(=O)c2cccc3nonc23)c(OC)c1,-4.67%,-11.7%,-2.54%,96.2%,93.8%,0.51%,2.06%
COC(=O)c1ccc(N2CCOCC2)c(NC(=O)Nc2cccc(OC)c2)c1,-14.5%,-8.03%,-5.3%,84.4%,77.1%,1.09%,5.95%
COc1ccc(C2CC(=O)C3=C(C2)NC(C)=C(C#N)C3c2ccc(N(C)C)cc2)cc1 (stereo unspecified),-6.35%,7.55%,0.06%,78.5%,75.8%,2.72%,5.79%
